Measurements from different studies.
Each line is one published result; the experiments were not run side by side. ≈ marks a conversion by molar mass, not a printed value.
Organism: Staphylococcus aureus

C=CCn1c(-c2ccc(Cl)cc2)nc2ccccc21
MIC (microbial growth, broth dilution; ATCC43300 MRSA; drug-resistant strain): 128 µg/mL (≈ 476 µM)

O=C(Sc1cccccc1=O)c1ccccc1
MIC80 (microbial growth, broth dilution; ATCC29213): 13.2 µM (≈ 3.2 µg/mL)

O=[N+]([O-])c1ccc(-c2nc3ccccc3[nH]2)cc1
MIC (microbial growth, broth dilution; ATCC43300 MRSA; drug-resistant strain): 256 µg/mL (≈ 1070 µM)

O[C@]12C=C(c3nccc4c3[nH]c3ccccc34)[C@@H]3CCN(CCCC/C=C\CC1)C[C@@]31C[C@@H]3/C=C\CCCCN3[C@H]12
IC50 (microbial growth; MRSA; drug-resistant strain): 0.7 µg/mL (≈ 1.28 µM)

COC(=O)c1cc(-c2cccc(NC(=S)Nc3ccc(C)cc3)c2)on1
MIC (microbial growth, broth dilution; ATCC29213): > 64 µg/mL

O=C(O)c1cn(C2CC2)c2cc(N3CCNCC3)c(F)cc2c1=O
inhibition zone (microbial growth; SG511; 5 µg/mL, 20 h): 25 mm

Fc1cccc(Cl)c1-c1nc2ccccc2[nH]1
MIC (microbial growth, broth dilution; ATCC43300 MRSA; drug-resistant strain): 128 µg/mL (≈ 519 µM)

COC(=O)c1cc(-c2cccc(NC(=O)Nc3cccc(F)c3)c2)on1
MIC (microbial growth, broth dilution; ATCC29213): > 64 µg/mL

CSc1ccc(-c2nc3ccc(C)cc3[nH]2)cc1
MIC (microbial growth, broth dilution; ATCC43300 MRSA; drug-resistant strain): 32 µg/mL (≈ 126 µM)

CC1(C)CC[C@]2(C(=O)O)CC[C@]3(C)C(=CC[C@@H]4[C@@]5(C)CC[C@H](O)C(C)(C)[C@@H]5CC[C@]43C)[C@@H]2C1
MIC (microbial growth; USA400): 256 µg/mL (≈ 561 µM)

O=C(O)c1cn(C2CC2)c2cc(N3CCNCC3)c(F)cc2c1=O
MBC (microbial killing): 0.019 µg/mL

COC(=O)c1cc(-c2cccc(NC(=S)Nc3ccc(F)cc3)c2)on1
MIC (microbial growth, broth dilution; ATCC29213): > 64 µg/mL

CCOc1ccc(-c2nc3ccccc3n2Cc2ccccc2)cc1
MIC (microbial growth, broth dilution; ATCC43300 MRSA; drug-resistant strain): 64 µg/mL (≈ 195 µM)

COC(=O)c1cc(-c2cccc(NC(=S)Nc3ccccc3)c2)on1
MIC (microbial growth, broth dilution; ATCC29213): > 64 µg/mL

CN[C@H](CC(C)C)C(=O)N[C@H]1C(=O)N[C@@H](CC(N)=O)C(=O)N[C@H]2C(=O)N[C@H]3C(=O)N[C@H](C(=O)N[C@H](C(=O)O)c4cc(O)cc(O)c4-c4cc3ccc4O)[C@H](O)c3ccc(c(Cl)c3)Oc3cc2cc(c3O[C@@H]2O[C@H](CO)[C@@H](O)[C@H](O)[C@H]2O[C@H]2C[C@](C)(N)[C@H](O)[C@H](C)O2)Oc2ccc(cc2Cl)[C@H]1O
MBC (microbial killing, broth dilution; ATCC6538): 2 µM

COC(=O)c1cc(-c2cccc(NC(=S)Nc3ccc(F)cc3F)c2)on1
MIC (microbial growth, broth dilution; ATCC29213): > 64 µg/mL

C=CCn1c(-c2ccc(Cl)c(Cl)c2)nc2ccccc21
MIC (microbial growth, broth dilution; ATCC43300 MRSA; drug-resistant strain): 64 µg/mL (≈ 211 µM)

CC1(c2ccccc2O)Nn2c(nc(-c3ccc(Cl)cc3)c(C#N)c2=O)N1C(Cc1c[nH]c2ccccc12)C(=O)O (stereo not shown)
MBC (microbial killing; drug-resistant strain): 100 µg/mL

COC(=O)c1cc(-c2cccc(NC(=O)Nc3ccc(OC)cc3)c2)on1
MIC (microbial growth, broth dilution; ATCC29213): > 64 µg/mL
